Results on 19 compounds are retold here after ChEMBL document CHEMBL1156185, “A class of 3S-2-aminoacyltetrahydro-beta-carboline-3-carboxylic acids: their facile synthesis, inhibition for platelet activation, and high in vivo anti-thrombotic potency” (J Med Chem, 2010).

Assay [1] can be described thus: Antiplatelet aggregation activity against ADP-induced pig platelet aggregation after 5 mins by aggregometer. It is filed as functional, cell-based. The following applies: Sus scrofa. In outline: (§1)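 Pig blood from six pigs was spun at 1000 rpm for 10 min to give PRP, then at 1500g for 10 min to give PPP. PRP was adjusted to 2 × 10⁸ platelets/mL with autologous PPP. Test agent or NS was added at final 100 µM–1 nM. Agonists were at final concentrations of ADP 10 µM, AA 350 µM, PAF 0.1 µM and thrombin 0.1 U/mL. Light-transmission peak was read at 37 °C over 5 min, in sextuplicate. IC50 was taken from the concentration–inhibition curve.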

Assay [2] has as its system Platelet. The experiment in a line: Ratio of IC50 for arachidonic acid-induced pig platelet aggregation to IC50 for ADP-induced pig platelet aggregation. The class given is functional, Sus scrofa. The method, boiled down: (§2)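 Fold ratios of IC50 values. Each IC50 came from pig PRP (2 × 10⁸ platelets/mL) light-transmission aggregometry at 37 °C for 5 min, in sextuplicate, with final ADP 10 µM, AA 350 µM, PAF 0.1 µM or thrombin 0.1 U/mL.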

Assay [3] in a line: Antiplatelet aggregation activity against platelet-activating factor-induced pig platelet aggregation after 5 mins by aggregometer. Particulars: Sus scrofa. The class given is functional, cell-based. The method, boiled down:
as §1

The test system of assay [4] is Platelet. The experiment in a line: Ratio of IC50 for thrombin-induced pig platelet aggregation to IC50 for ADP-induced pig platelet aggregation. It is filed as functional, Sus scrofa. The method, boiled down: as §2
Assay [5] has as its system Platelet. Description: Ratio of TCCA IC50 to compound IC50 for ADP-induced pig platelet aggregation. The class given is functional, Sus scrofa. In outline:
as §2

Assay [6] is described as follows: Antiplatelet aggregation activity against thrombin-induced pig platelet aggregation after 5 mins by aggregometer. Particulars: Sus scrofa. The class given is functional, cell-based. In outline: as §1
The test system of assay [7] is Platelet. Description: Ratio of IC50 for platelet-activating factor-induced pig platelet aggregation to IC50 for ADP-induced pig platelet aggregation. The class given is functional, Sus scrofa. In outline: as §2
Assay [8] can be described thus: Antiplatelet aggregation activity against arachidonic acid-induced pig platelet aggregation after 5 mins by aggregometer. The class given is functional, cell-based. Particulars: Sus scrofa. The method, boiled down: as §1
In the next assay the test system is Rattus norvegicus. The experiment in a line: Antithrombotic activity in Wistar rat arterioveinos cannula model assessed as reduction of thrombus weight at 100 nmol/kg, iv. The class given is functional. The method, boiled down: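 Male Wistar rats, 250–300 g. Agents were dissolved in NS and kept on ice. Heparin sodium was injected into a thread-containing polyethylene cannula, then NS or agent was injected intravenously. The cannula joined the right carotid artery to the left jugular vein, and blood flowed through it for 15 min. Wet thrombus weight on the thread was recorded as mean ± SD, n = 12.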

Assay [9] is described as follows: Antiplatelet aggregation activity against collagen-induced platelet. The class given is functional, cell-based.

The term IC50 denotes the concentration that gives 50% inhibition. For `N[C@@H](Cc1c[nH]c2ccccc12)C(=O)N1Cc2[nH]c3ccccc3c2C[C@H]1C(=O)O`, the IC50 in assay [1] was determined as 10.4 nM; in [3], 16.8 nM; in assay [6], 29.6 nM; in assay [8] it was 27.9 nM. The “Ratio IC50” value is 2.7 with Platelet [2], 2.8 in the assay on Platelet [4], 67 with Platelet [5] and 1.6 with Platelet [7]. In addition, in the assay with Rattus norvegicus, the Thrombus weight is on record as 18.43 mg.
Consider `N[C@@H](CC(=O)O)C(=O)N1Cc2[nH]c3ccccc3c2C[C@H]1C(=O)O`, for which the IC50 in [1] was 6.62 nM; in assay [3] it was 13.1 nM; in assay [6], 26.6 nM; in [8], 24 nM. The Ratio IC50 was determined as 3.6 with Platelet [2], 4 with Platelet [4], 106 with Platelet [5] and 2 in the assay with Platelet [7]. The Thrombus weight in the assay on Rattus norvegicus was determined as 14.4 mg.
Consider `N[C@@H](CCC(=O)O)C(=O)N1Cc2[nH]c3ccccc3c2C[C@H]1C(=O)O`, for which the half-maximal inhibitory concentration (IC50) is 10.2 nM in [1], 14.8 nM in [3], 30.9 nM in assay [6] and 29.6 nM in assay [8]. Further, the Ratio IC50 in the assay with Platelet [2] amounted to 2.9; in the assay on Platelet [4] it was 3; with Platelet [5] it was 68; in the assay on Platelet [7], 1.4. Further, in the assay on Rattus norvegicus, the Thrombus weight was determined as 16.6 mg.
Turning to `N[C@@H](Cc1cnc[nH]1)C(=O)N1Cc2[nH]c3ccccc3c2C[C@H]1C(=O)O`, the IC50 in [1] is 7.31 nM; in assay [3] it was 15.5 nM; in assay [6] it was 29 nM; in [8] it was 24.9 nM. Besides, the Ratio IC50 in the assay with Platelet [2] was 3.4; in the assay with Platelet [4], 4; in the assay on Platelet [5], 96; in the assay with Platelet [7] it was 2.1. Further, the Thrombus weight in the assay with Rattus norvegicus stood at 15.89 mg.
On to `N=C(N)NCCC[C@H](N)C(=O)N1Cc2[nH]c3ccccc3c2C[C@H]1C(=O)O`, for which the IC50 came to 9.47 nM in assay [1], 18.2 nM in assay [3], 29.7 nM in [6] and 27.5 nM in assay [8]. Also, the Ratio IC50 with Platelet [2] amounted to 2.9; with Platelet [4], 3.1; in the assay on Platelet [5] it was 74; in the assay with Platelet [7], 1.9. Moreover, the Thrombus weight in the assay on Rattus norvegicus was determined as 16.68 mg.
On to `NCCCC[C@H](N)C(=O)N1Cc2[nH]c3ccccc3c2C[C@H]1C(=O)O`, for which the IC50 came out at 11.1 nM in assay [1], 17 nM in assay [3], 33.4 nM in assay [6] and 30.1 nM in [8]. The “Ratio IC50” value with Platelet [2] was determined as 2.7; in the assay with Platelet [4], 3; with Platelet [5], 63; in the assay with Platelet [7], 1.5. The Thrombus weight in the assay on Rattus norvegicus was determined as 16.54 mg.
Take `NC(=O)CC[C@H](N)C(=O)N1Cc2[nH]c3ccccc3c2C[C@H]1C(=O)O`: the IC50 in [1] was 7.7 nM; in assay [3], 17.2 nM; in assay [6], 30.1 nM; in [8] it was 28.2 nM. In addition, the Ratio IC50 was determined as 3.7 in the assay with Platelet [2], 3.9 in the assay on Platelet [4], 91 in the assay on Platelet [5] and 2.2 in the assay on Platelet [7]. For the same compound, in the assay on Rattus norvegicus, the Thrombus weight is 17.3 mg.
Regarding `NC(=O)C[C@H](N)C(=O)N1Cc2[nH]c3ccccc3c2C[C@H]1C(=O)O`, the IC50 in assay [1] was found to be 9.19 nM; in assay [3] it was 16.2 nM; in [6] it was 30 nM; in [8], 28.9 nM. Also, the Ratio IC50 in the assay with Platelet [2] is 3.2; with Platelet [4], 3.3; in the assay with Platelet [5] it was 76; in the assay with Platelet [7], 1.8. Moreover, the Thrombus weight in the assay on Rattus norvegicus turned out to be 16.34 mg.
On to `NCC(=O)N1Cc2[nH]c3ccccc3c2C[C@H]1C(=O)O`, for which the IC50 in assay [1] was 8.56 nM; in assay [3], 16.8 nM; in assay [6] it was 31.9 nM; in assay [8], 26.5 nM. Moreover, the Ratio IC50 in the assay with Platelet [2] is 3.1; in the assay with Platelet [4] it was 3.7; in the assay with Platelet [5] it was 82; in the assay on Platelet [7] it was 2. Besides, the Thrombus weight with Rattus norvegicus is 19.29 mg.
For the compound `N[C@@H](CS)C(=O)N1Cc2[nH]c3ccccc3c2C[C@H]1C(=O)O`, the 50% inhibitory concentration (IC50) in assay [1] was 7.1 nM; in assay [3], 14.7 nM; in assay [6], 27.6 nM; in [8], 24.4 nM. Further, the Ratio IC50 in the assay on Platelet [2] was 3.4; in the assay on Platelet [4] it was 3.9; with Platelet [5], 99; in the assay on Platelet [7], 2.1. Besides, in the assay with Rattus norvegicus, the Thrombus weight was found to be 15.25 mg.
In the case of `C[C@H](N)C(=O)N1Cc2[nH]c3ccccc3c2C[C@H]1C(=O)O`, the IC50 came out at 6.71 nM in assay [1], 13.6 nM in assay [3], 27.4 nM in assay [6] and 24.6 nM in assay [8]. The Ratio IC50 with Platelet [2] came out at 3.7; in the assay with Platelet [4], 4.1; in the assay with Platelet [5], 104; in the assay on Platelet [7], 2. In addition, the Thrombus weight in the assay on Rattus norvegicus was found to be 14.61 mg.
As to `N[C@@H](Cc1ccccc1)C(=O)N1Cc2[nH]c3ccccc3c2C[C@H]1C(=O)O`, the IC50 came to 9.8 nM in assay [1], 19 nM in [3], 30.2 nM in assay [6] and 28.6 nM in [8]. Besides, the Ratio IC50 in the assay with Platelet [2] was 2.9; in the assay on Platelet [4] it was 3.1; in the assay with Platelet [5] it was 72; in the assay on Platelet [7], 1.9. Also, the Thrombus weight in the assay with Rattus norvegicus was determined as 17.25 mg.
With `CC(C)[C@H](N)C(=O)N1Cc2[nH]c3ccccc3c2C[C@H]1C(=O)O`, the 50% inhibitory concentration (IC50) in assay [1] was found to be 7.8 nM; in assay [3], 17.7 nM; in assay [6] it was 32.5 nM; in assay [8], 27.3 nM. Besides, the Ratio IC50 in the assay on Platelet [2] came to 3.5; in the assay on Platelet [4] it was 4.2; in the assay with Platelet [5] it was 90; in the assay on Platelet [7], 2.3. The Thrombus weight with Rattus norvegicus is on record as 18.56 mg.
As to `N[C@@H](CO)C(=O)N1Cc2[nH]c3ccccc3c2C[C@H]1C(=O)O`, the IC50 in assay [1] came out at 8.66 nM; in [3] it was 16.1 nM; in assay [6], 30.8 nM; in assay [8] it was 26.2 nM. In addition, the Ratio IC50 was 3 in the assay on Platelet [2], 3.6 in the assay on Platelet [4], 81 in the assay on Platelet [5] and 1.9 with Platelet [7]. For the same compound, in the assay on Rattus norvegicus, the Thrombus weight is reported as 16.25 mg.
With `N[C@@H](Cc1ccc(O)cc1)C(=O)N1Cc2[nH]c3ccccc3c2C[C@H]1C(=O)O`, the IC50 worked out at 7.76 nM in assay [1], 15.1 nM in [3], 28.4 nM in assay [6] and 25.2 nM in [8]. The Ratio IC50 in the assay on Platelet [2] was 3.2; in the assay with Platelet [4], 3.7; in the assay on Platelet [5] it was 90; with Platelet [7] it was 1.9. Also, the Thrombus weight in the assay with Rattus norvegicus was 15.49 mg.
On to `C[C@@H](O)[C@H](N)C(=O)N1Cc2[nH]c3ccccc3c2C[C@H]1C(=O)O`, for which the IC50 turned out to be 7.81 nM in assay [1], 14.8 nM in [3], 27.8 nM in assay [6] and 24.6 nM in [8]. The Ratio IC50 in the assay on Platelet [2] stood at 3.1; in the assay with Platelet [4], 3.6; in the assay on Platelet [5] it was 90; in the assay with Platelet [7] it was 1.9. For the same compound, the Thrombus weight with Rattus norvegicus is 15.72 mg.
In assay [9], `COc1ccc2c3c([nH]c2c1)C(C)=NCC3` [HARMALINE] had an IC50 of more than 130000 nM.
As to `CC1=NCCc2c1[nH]c1cc(O)ccc21` [HARMALOL], the IC50 in assay [9] is more than 130000 nM.
On the same count and under the same terms, for `Cc1nccc2c1[nH]c1ccccc12` [HARMAN] the value was more than 130000 nM.
